Experimental data reported in PMC8819215 (Iranian Journal of Public Health, 2021).
Where two headings read alike, the source gives them in different places.

What was measured:
[1] = tested on: parasites; conditions: cited from earlier work
[2] = tested on: J774A.1 macrophages cell line; test: Cytotoxicity; format: cell-based, mice
[3] = tested on: L. major promastigotes; test: Promastigote growth inhibition; format: cell-based, Leishmania major
Method in brief: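 Stationary-phase (5 d) L. major MRHO/IR/75/ER promastigotes (1×10^6) were grown at 26 °C in RPMI-1640 with 10% heat-inactivated FCS, pH 7.4. They received TBO (7.8–500 μg/ml) plus 630 nm LED irradiation. MTT at 570 nm was read at 2, 24 and 48 h, as % of untreated OD. IC50 came from dose-response curves, triplicates. SI = macrophage CC50/promastigote IC50.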

[4] = tested on: L. braziliensis; conditions: 10 μg/ml TBO; cited from earlier work
[5] = tested on: L. major; conditions: cited from earlier work
[6] = tested on: L. braziliensis; conditions: in-vitro; cited from earlier work

CN(C)c1ccc2nc3ccc(=[N+](C)C)cc-3sc2c1 [MB, methylene blue]
decrease of parasites viability ([1]; PDT): more than 70% | decrease of parasites viability ([1]; in the dark, higher concentration of MB): up to 50%

Cc1cc2nc3ccc(N(C)C)cc3[s+]c2cc1N.[Cl-] [TBO, Toluidine Blue O]
toxicity to macrophages compared to glucantime (positive control) [2]: less toxicity | cytotoxicity to J774.A1 macrophages ([2]; dark group): no cytotoxic | decrease in viability ([3]; PDT, three highest concentrations, after 24 h): more than 70% | toxicity to parasites ([3]; dark group (no PDT), highest concentrations): intermediate toxicity | parasite viability [4]: significantly reduced

Aluminum phthalocyanine
phototoxicity ([5]; 10.0μM concentration and 10 J/cm^2 irradiation): phototoxic

aluminum phthalocyanine tetra sulfonate
elimination of parasites by PDT ([5]; in-vitro): effectively eliminated | elimination of parasites by PDT [6]: effectively eliminated
